RAM inhibit: inhibitors of the yeast RAM network, primary screen, dse1pr::URA3 reporter, 5-FOA selection; S. cerevisiae dse1pr::URA3 reporter, 5-FOA growth OD615, 2 d; analog-sensitive cbk1-as2 kinase mutant strain; inhibition, % at 50 µM; 190,000 compounds, 1.8% hits;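 active = inhibition above a set limit, 3 SD over mean compound inhibition, cut at about 8.4% in these data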;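 note: 0% = DMSO-only wells with no growth and 100% = 10 µM 1-NA-PP1 full growth; inhibition rescues growth on 5-FOA so higher OD means more RAM inhibition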
Arbovirus inh: antivirals against arbovirus infection, primary screen, cell-based, full library, 10K replicate subset; AID 1251, 2008; arbovirus infection cell-based antiviral screen; 200,000 compounds, 0.37% hits; inhibition, % at 10 µM; in the data active = inhibition above about 30%
ABCB1 inh: ABCB1 efflux pump inhibitors, primary screen, cell-based, multiplex, flow cytometry, ABCG2 counter-screen; ATP-dependent translocase ABCB1 (Homo sapiens), P08183; CCRF-Adr cells, JC-1 efflux; inhibition, % at 6.6 µM; 190,000 compounds, 0.067% hits; AID 1326, 2008; in the data active = inhibition above about 40%;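 note: 0% = vehicle and 100% = reference inhibitor; higher value means more JC-1 retained so stronger ABCB1 efflux block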
ABCG2 block: ABCG2 efflux pump inhibitors, primary screen, multiplex with ABCB1, IgMXP3 cells, flow cytometry. Broad substrate specificity ATP-binding cassette transporter ABCG2 (Homo sapiens), Q9UNQ0. JC-1 efflux. inhibition, % at 6.6 µM. 190,000 compounds, 0.1% hits. AID 1325, 2008;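 active = inhibition above 80%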;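 note: 0% = DMSO and 100% = nicardipine control wells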
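System: two drug-resistant human cell lines, ABCG2 and ABCB1; controls: nicardipine high and DMSO low controls; times: 10 min exposure at 25 °C with rotation, no wash; detection: flow cytometry of retained JC-1 fluorescence; read-out basis: percent efflux inhibition, scaled nicardipine 100% to DMSO 0%; doses: one concentration, 6.6 µM final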
The depositor's hits bear a star. Only some compounds are listed: those with a hit (about 2.3% of all), similar ones and a draw of the others.

SMILES	RAM inhibit	Arbovirus inh	ABCB1 inh	ABCG2 block
CC(/C=N/n1c(COc2ccccc2)n[nH]c1=S)=C\c1ccccc1	8.4*	4	0	3
C=CCN1C(=NC(=O)CC)SC2CS(=O)(=O)CC21 (stereo not drawn)	-1	0	0	3
COC(=O)C1=C(C)N(Cc2ccco2)C(=O)/C1=C\c1ccc([N+](=O)[O-])cc1	10.0*	-8	3	19
CCCn1c2c(c(O)c(C(=O)Nc3nc(C)cs3)c1=O)CCCC2	1	12	0	0
O=C(N[C@@H](c1ccccc1)[C@@H]1C[C@H]1C(=O)O)OCc1ccccc1	2	4	0	-4
O=C(c1ccccc1)N1CCN(c2ccc(NCc3ccc4c(c3)OCO4)cc2)CC1	1	-27	-3	-3
Cc1ccc(NC(=O)COC(=O)/C(=C/c2cccs2)c2cccs2)cc1S(=O)(=O)N(C)C	8.9*	12	4	2
CC(C)S(=O)(=O)c1nsc2nc(=O)c(/C=C3\C=Nc4ccccc43)c(N)n12	1	37*	-1	-4
Cc1ccc(-c2nnc(C)c(N3CCCC3)n2)cc1	2	5	1	5
O=C(c1ccc(C(F)(F)F)cc1)N1CCC(=O)N(C(COCc2ccc(Cl)cc2)Cc2ccccc2)CC1 (stereo not drawn)	9.8*	-29	3	6
Cc1ccc(SCCNC(=S)Nc2cc(C)ccc2C)cc1	8.9*	-27	2	8
CCCCCn1c(SCC(=O)OCC)nc2cc(C(=O)NCc3ccco3)ccc2c1=O	11*	-4	5	61
O=C(O)CCNC(=O)c1ccc(Br)o1	0	0	0	1
Cc1ccc(S(=O)(=O)NCCSc2nnnn2-c2ccccc2)cc1	2	-1	1	8
CCOC(=O)CNc1ncc(C(F)(F)F)cc1Cl	1	16	0	1
Cc1cc2c(c(=O)o1)C(c1cccs1)C(C#N)=C(N)O2 (stereo not drawn)	0	-2	0	0
CCOc1ccc(NC(C)C(=O)N/N=C/c2cccs2)cc1 (stereo not drawn)	2	0	1	7
Cc1ccc(C)c2[nH]c(=O)c(CCNC(=O)c3cc4ccccc4o3)cc12	8.5*	4	3	3
CCCn1ccc(O)c(Cc2ccc(Cl)cc2)c1=O	2	1	1	0
CCCCN(CCCC)CC(O)COc1ccccc1Br (stereo not drawn)	1	39*	7	40
CCCCSc1nc(NCc2ccco2)c2c3c(sc2n1)COC(C)(C)C3	10*	12	-1	36
O=C(O)CCc1ccc(-c2cccs2)n1CCc1ccccc1	9.5*	8	1	4
CC(Oc1ccc(-c2ccccc2)c(F)c1)c1ccn(S(=O)(=O)c2ccc(F)cc2)n1 (stereo not drawn)	9.4*	4	1	1
OCC1(CCOc2ccccc2)CCN(Cc2nc3ccc(F)cc3[nH]2)CC1	1	55*	0	0
Cc1ccc(/C=C2\SC(=S)N(CC(=O)Nc3ncc(Cc4ccccc4Cl)s3)C2=O)cc1	5	4	-1	-2
SMILES	RAM inhibit	Arbovirus inh	ABCB1 inh	ABCG2 block
Cc1ccsc1C(C(=O)NC(C)(C)C)N(C(=O)c1csnn1)c1ccccc1 (stereo not drawn)	10*	9	0	-1
Nc1nnc(SCCCC(=O)c2ccc(Br)cc2)s1	3	6	1	21
CCOC(=O)/C(=C\Nc1ccccc1C(F)(F)F)Sc1ncc(C(F)(F)F)cc1Cl	10.0*	5	1	2
O=C(NCc1ccccc1)c1cccc(COc2cc(Cl)ccc2Cl)c1	8	-9	0	2
CCOC(=O)c1ccc(N=c2sc(C(=O)OC)cc(=O)n2Cc2ccco2)cc1	8.6*	-27	0	2
O=C(Nc1cccc(NC(=O)c2cccs2)c1)c1ccco1	1	64*	0	0
CCSc1nc2ccccc2[nH]1	3	5	0	2
CC(C)C1OC(c2cccc(NC(=O)c3cccs3)c2)OCC1(C)C (stereo not drawn)	9.3*	-23	1	4
CCOC(=O)c1c(NC(=O)CSc2nnc(Cc3ccccc3)o2)sc(C(C)=O)c1C	9.0*	-1	2	3
O=c1c(Cc2c(F)cccc2Cl)c(O)ccn1CCc1ccccn1	2	1	0	0
Nc1c(-c2ccccc2)c(CSc2nc3ccccc3[nH]2)nn1-c1cccc(Cl)c1	2	34*	22	32
Cc1ccc(S(=O)(=O)Oc2ccc(C)cc2/C=N/N=C2\NC(=O)C(C)S2)cc1 (stereo not drawn)	2	30*	1	13
CCOc1ccccc1OCC(=O)Nc1nnc(C)s1	1	5	0	3
CN(C[C@H](Cc1ccccc1)N(CCN(CCc1ccccc1)N=O)N=O)N=O	3	2	1	2
CCCCCC[n+]1c(-c2ccc(Cl)cc2Cl)csc1Nc1ccccc1	9.0*	-18	0	-2
CC(C)(C)c1ccc(C(=O)Nc2sc3c(c2C(=O)O)CCC3)cc1	1	32*	0	2
COc1ccccc1NC(=O)COC(=O)C12CC3CC(CC(Cl)(C3)C1)C2	11*	2	1	13
Cc1nnc(-c2cccc(Br)c2)c2cn(-c3ccc(Br)cc3)nc12	2	-14	2	8
COC(=O)C1=C(C)N(Cc2ccco2)C(=O)/C1=C\c1ccc(N(C)C)cc1	5	-10	0	1
CCCCC(=O)Nc1ccc(NC(=O)c2ccc([N+](=O)[O-])cc2)cc1OC	9.1*	-1	-9	11
Cc1ccc(SCCNC(=S)Nc2ccccc2)cc1	1	-26	0	2
O=C(Nc1sc2c(c1C(=O)O)CCCC2)c1cccs1	0	48*	0	4
CCN1C=CC(=C2C(=O)c3ccccc3C2=O)C=C1	0	-10	1	64
Cn1c(NCc2ccccc2)nc2c1c(=O)n(Cc1ccc(Br)cc1)c(=O)n2C	4	-4	1	4
O=C(Nc1ccc(N2CCN(C(=O)c3ccccc3F)CC2)cc1)c1ncn[nH]1	1	-7	0	1
CCN(CC)S(=O)(=O)c1cc(NC(=O)COC(=O)CCC(=O)c2ccc(F)cc2)ccc1C	9.5*	0	-8	0
Cc1nn(-c2ccccc2)c2nc(C(F)(F)F)[nH]c(=O)c12	-1	37*	0	2

Screening data as filed in PubChem.
